Only a sample is shown.
PGC1a Ac signal: raises PGC1a acetylation signal in U2OS cells; AID 651723; actives 0.21% (n = 350,000); activation, % at 15.6 µM; U2OS PGC1a acetylation AlphaScreen, overnight;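 active means every replicate reaching activation of at least 50%, whatever the mean replicate activation; inconclusive means replicates that disagree or another doubt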;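 further: hits raise the AlphaScreen acetylation signal above neutral controls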
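detection = AlphaScreen lysate read | assay system = U2OS cells expressing flag-PGC1a plus GCN5 | input = 7000 cells/well | dosing = one concentration | times = compound overnight at 37 °C, each detection step 1 h RT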
Hep G6PC suppr: PGC-1a acetylation activator altering hepatocyte G6PC expression | shares compounds with PGC1a Ac signal | primary mouse hepatocytes, G6PC mRNA qPCR, forskolin | G6PC suppression (normalized activity, % of positive control; higher = more suppression), % at 26 µM | 240 tested, under 10 active | AID 743463;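 active means dose curves showing G6PC suppression whose half-maximal dose is at most twice the top valid dose; inconclusive means flat curves with moderate negative activity, or unreliable fits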;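 further: G6PC expression relative to GAPDH housekeeping gene as delta delta Ct; 0% = median of neutral control wells and 100% = median of positive control wells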
Hep PCK1 suppr: PGC-1a acetylation activators affecting PCK1 expression in hepatocytes. shares compounds with PGC1a Ac signal. primary mouse hepatocytes, PCK1 mRNA qPCR, forskolin-stimulated. PCK1 expression decrease, unspecified at 26 µM. 230 tested, under 10 active. AID 743465;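 active means compounds lowering PCK1 expression whose fitted half-maximal concentration is at most twice the top tested dose; inconclusive means flat fit with moderate opposite-direction effect, or poor fit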;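 further: values are delta delta Ct of PCK1 relative to GAPDH; higher delta delta Ct means lower PCK1 expression so positive values indicate hits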
Hep PGC-1a down: PGC-1a acetylation activator altering hepatocyte PGC-1a expression | primary mouse hepatocytes, PGC-1a mRNA qPCR, forskolin; top dose 26 µM | max activity (PGC-1a expression decrease), % | shares compounds with PGC1a Ac signal | 240 tested, under 10 active;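 active means compound lowering PGC-1a expression with fitted half-maximal concentration at most twice its top tested dose; inconclusive means flat curve with moderate opposite-direction effect, or poor fit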;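 further: 0% = neutral control wells median and 100% = positive control wells median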
An asterisk follows results filed as active; ? = inconclusive; . = no result shown.

SMILES | PGC1a Ac signal | Hep PGC-1a down | others
O=C(O)C1C2CC3OC(=O)C1C3C2 (stereo unspecified) | -62 | .
CC(C)(O)C#Cc1ccc(C(=O)NC(CCCNC(N)=O)C(=O)O)s1 (stereo unspecified) | -82 | .
COc1ccc(NC(=O)N(C)C[C@@H]2OCCCC[C@@H](C)Oc3ccc(NC(=O)Cc4ccccc4)cc3C(=O)N([C@H](C)CO)C[C@@H]2C)cc1 | -51 | .
C[C@H]1CN([C@@H](C)CO)S(=O)(=O)c2ccc(Br)cc2O[C@H]1CN(C)S(C)(=O)=O | -107 | .
COc1ccc(OCCc2nnc(N)s2)cc1 | -43 | .
COc1ccccc1-c1ccc([C@@H]2[C@@H](CO)N(C(C)=O)C23CN(C(C)=O)C3)cc1 | -55 | .
O=C(CCC1CCCCC1)NCc1cccs1 | -41 | .
N#Cc1cccc(C(c2nnnn2C2CCCC2)N2CCCCCC2)c1 (stereo unspecified) | ? | 92 | Hep G6PC suppr=33;Hep PCK1 suppr=231
COc1ccc(OCCCC(=O)OCC(=O)Nc2c(C)nn(-c3ccccc3)c2C)cc1 | -85 | .
COCCOc1ccc(C(F)(F)F)cc1NC(=O)CN1C(=O)NC2(CCCc3ccccc32)C1=O (stereo unspecified) | -55 | .
Cc1ccc(NC(=O)COC(=O)COc2ccc(Cl)cc2)c([N+](=O)[O-])c1 | -40 | .
O=C(c1ccccc1Nc1ccc(SC(F)F)cc1)N1CCCCCC1 | 53* | 84 | Hep G6PC suppr=-38;Hep PCK1 suppr=11
O=C(NC(=S)Nc1cc(Cl)ccc1O)c1cccc(Br)c1 | -56 | .
Cc1ccc(C)c(NC(=S)Nc2cccc3cnccc23)c1 | -51 | .
O=C(NN1c2ccccc2CCc2ccccc21)c1ccccc1Br | ? | 88 | Hep G6PC suppr=168;Hep PCK1 suppr=102
CC(C)CC#Cc1ccc2c(c1)O[C@H](CN(C)Cc1ccccc1)[C@@H](C)CN([C@H](C)CO)S2(=O)=O | -52 | .
CCC(=O)Nc1ccc2c(c1)OC[C@@H](C)N(C(=O)c1cnccn1)C[C@H](C)[C@H](OC)CN(C)C2=O | -59 | .
COc1ccc(C(C)(O)c2nc(-c3ccc(S(C)(=O)=O)cc3)cs2)cc1 (stereo unspecified) | ? | 49 | Hep G6PC suppr=-43;Hep PCK1 suppr=16
N#CC(C#N)=c1ccc2c(c1)NC1(CCCCC1)N=2 | 162* | .
c1nc(NC2CCCCCC2)c2[nH]cnc2n1 | -41 | .
COc1ccc(OC)c(Nc2ccc(C(=O)O)cc2[N+](=O)[O-])c1 | -42 | .
Cc1ccc(S(=O)(=O)N/N=C/c2c[nH]c3ccccc23)cc1 | -105 | .
Cc1ccc(S(=O)(=O)N2C[C@@H]3N[C@H](C2)[C@@H]3c2ccc(-c3cccc(C)c3)cc2)cc1 | 66* | .
CC(=O)OC[C@]12CC[C@H]3[C@@](C)(CC[C@H]4C(C)(C)CCC[C@]34C)[C@@H]1CC(C1=CC(=O)OC1O)O2 (stereo partly specified) | -87 | .
CCCS(=O)(=O)N1CCCC(C(=O)NCCCOC(C)C)C1 (stereo unspecified) | -64 | .
SMILES | PGC1a Ac signal | Hep PGC-1a down | others
Cc1cc(N2CCN(C)CC2)ccc1NC(=O)c1c2c(nc3ccccc13)CCN(Cc1ccccc1)C2 | -69 | .
OCCNc1nc(N2CCCCC2)nc2ccccc12 | -67 | .
CN(C)C(=O)c1ccc(-c2ccc([C@@H]3[C@H]4CN(C(=O)CC5CC5)CC(=O)N4[C@H]3CO)cc2)cc1 | -47 | .
COc1ccccc1-c1ccc2c(c1)O[C@@H](CN(C)Cc1ccc3c(c1)OCO3)[C@@H](C)CN([C@@H](C)CO)S2(=O)=O | 65* | 54 | Hep G6PC suppr=553;Hep PCK1 suppr=110
CCc1nccn1S(=O)(=O)c1cc(C)c(OC)cc1C | -50 | .
C[C@H]1CN([C@@H](C)CO)S(=O)(=O)c2ccc(-c3ccccc3)cc2O[C@@H]1CN(C)Cc1cccc(F)c1 | -48 | .
C[C@H]1CN([C@@H](C)CO)S(=O)(=O)c2ccc(C#CC3CCCCC3)cc2O[C@@H]1CN(C)Cc1cccnc1 | -64 | .
Cc1ccc2[nH]c(=O)c(CN(Cc3ccc4c(c3)OCO4)Cc3nnnn3C3CCCC3)cc2c1 | 58* | 65 | Hep G6PC suppr=27;Hep PCK1 suppr=85
C[C@@H]1CN([C@@H](C)CO)C(=O)c2c(c3ccccc3n2C)-c2ccccc2CO[C@@H]1CN(C)C(=O)[C@H](C)c1ccccc1 | 115* | .
O=C(NC1CCCCCCC1O)c1ccccc1 (stereo unspecified) | -57 | .
C[C@@H]1CN([C@@H](C)CO)S(=O)(=O)c2ccc(-c3ccc(C#N)cc3)cc2O[C@H]1CN(C)C(=O)CN(C)C | -41 | .
COc1cc(CN2C[C@@H]3N[C@H](C2)C3c2ccc(/C=C/c3ccccc3)cc2)cc(OC)c1 (stereo partly specified) | 89* | .
Cc1cc(C(=O)NNS(=O)(=O)c2ccc(F)cc2)nn1C(C)(C)C | 456* | 10 | Hep PCK1 suppr=-0.84
CCCCCSc1nnc(C)c(=O)[nH]1 | -91 | .
CCC(=O)N[C@H]1CC[C@H](CC(=O)OC)O[C@H]1CO | -43 | .
NCC[C@H]1CC[C@@H](NC(=O)C2CCCCC2)[C@@H](CO)O1 | -56 | .
C=CCN1C(=O)C(CC(=O)Nc2ccccc2F)S/C1=N\c1nccs1 (stereo unspecified) | -49 | .

Screening results deposited in PubChem by Broad Institute.
